Assay results: ChEMBL document CHEMBL4251738, “A BODIPY-Tagged Phosphono Peptide as Activity-Based Probe for Human Leukocyte Elastase” (ACS Med Chem Lett, 2018)
Calls of active or inactive are those of the source. The calls are words filed in the database; no cut-off is given here.

Tests used:
[1] = target: T1, Neutrophil elastase (Homo sapiens) (UniProt P08246); assay: Irreversible inhibition of human leukocyte elastase assessed as ratio of Kinact to Ki using MeO-Suc-Ala-Ala-Pro-Val-pNA as substrate by spectrophotometric method; conditions: TDE = time-dependent effect
T1 sequence (whole entry): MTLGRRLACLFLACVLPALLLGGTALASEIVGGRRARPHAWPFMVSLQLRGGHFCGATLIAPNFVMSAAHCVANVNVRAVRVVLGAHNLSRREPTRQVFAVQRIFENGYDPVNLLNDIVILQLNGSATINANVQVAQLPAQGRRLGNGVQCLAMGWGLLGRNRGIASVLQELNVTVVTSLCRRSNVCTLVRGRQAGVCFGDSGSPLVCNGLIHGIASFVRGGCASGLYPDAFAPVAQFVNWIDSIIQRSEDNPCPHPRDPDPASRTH
Procedure, shortened: (§1)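 From substrate-consumption progress curves, kobs values (means of duplicates) were plotted against inhibitor concentration. kinac/Ki was derived by linear regression as kinac/Ki = kobs/[I](1 + [S]/Km) + d, where d is an offset. SEM is from that regression.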

[2] = target: T1, Neutrophil elastase (Homo sapiens); assay: Irreversible inhibition of human leukocyte elastase assessed as ratio of Kinact to Ki using MeO-Suc-Ala-Ala-Pro-Val-pNA as substrate incubated over 60 mins by spectrophotometric method; procedure, shortened: as §1
[3] = target: Coagulation factor X (Bos taurus) (UniProt P00743); assay: Inhibition of bovine factor 10a assessed as product formation at 1 uM using Boc-Ile-Glu-Gly-Arg-AMC as substrate incubated over 60 mins by fluorimetric method
Procedure, shortened: (§2)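 Single-point test at 1 μM inhibitor, run in duplicate. Product formation was followed over 60 min. More than 90% product formation after 60 min was scored as no inhibition.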

[4] = target: Prothrombin (Homo sapiens) (UniProt P00734); assay: Inhibition of human thrombin assessed as product formation at 1 uM using Z-Gly-Gly-Arg-AMC as substrate incubated over 60 mins by fluorimetric method; procedure, shortened: as §2
[5] = species: Bos taurus; assay: Inhibition of bovine trypsin assessed as product formation at 1 uM using Suc-Ala-Ala-Pro-Arg-pNA as substrate incubated over 60 mins by spectrophotometric method; procedure, shortened: as §2
[6] = target: Cathepsin B (Homo sapiens) (UniProt P07858); assay: Inhibition of human cathepsin B assessed as product formation at 1 uM using Z-Arg-Arg-pNA as substrate incubated over 60 mins by spectrophotometric method; procedure, shortened: as §2
[7] = target: Procathepsin L (Homo sapiens) (UniProt P07711); assay: Inhibition of human cathepsin L assessed as product formation at 1 uM using Z-Phe-Arg-pNA as substrate incubated over 60 mins by spectrophotometric method; procedure, shortened: as §2
[8] = target: T2, Pancreatic elastase (Sus scrofa) (UniProt P08419+P00772); assay: Inhibition of porcine pancreatic elastase assessed as product formation at 1 uM using MeO-Suc-Ala-Ala-Pro-Val-pNA as substrate incubated over 60 mins by spectrophotometric method; assay type: protein assay; procedure, shortened: as §2
[9] = species: Bos taurus; assay: Inhibition of bovine chymotrypsin assessed as product formation at 1 uM using Suc-Ala-Ala-Pro-Phe-pNA as substrate incubated over 60 mins by spectrophotometric method; procedure, shortened: as §2
[10] = target: T2, Pancreatic elastase (Sus scrofa); assay: Inhibition of porcine pancreatic elastase assessed as ratio of Kinact to Ki using MeO-Suc-Ala-Ala-Pro-Val-pNA as substrate incubated over 60 mins by spectrophotometric method; assay type: protein assay; procedure, shortened: as §1
[11] = species: Bos taurus; assay: Inhibition of bovine chymotrypsin assessed as ratio of Kinact to Ki using Suc-Ala-Ala-Pro-Phe-pNA as substrate incubated over 60 mins by spectrophotometric method; procedure, shortened: as §1
[12] = target: T1, Neutrophil elastase (Homo sapiens); assay: Irreversible inhibition of human leukocyte elastase at 50 nM using MeO-Suc-Ala-Ala-Pro-Val-pNA as substrate incubated for 30 mins followed by substrate addition
[13] = target: T1, Neutrophil elastase (Homo sapiens); assay: Binding affinity to human leukocyte elastase at 2.5 uM after 20 mins by in gel fluorescence detection based SDS-PAGE analysis
Procedure, shortened: (§3)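 Varying amounts of HLE were incubated with 2.5 μM fluorescent probe and then run on SDS-PAGE. Labeled HLE was read by in-gel fluorescence as bands at about 29 kDa. The same gel was then stained with Coomassie.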

[14] = target: T1, Neutrophil elastase (Homo sapiens); assay: Binding affinity to human leukocyte elastase at 160 ng after 20 mins by in gel fluorescence detection based SDS-PAGE analysis; procedure, shortened: as §3
[15] = target: T1, Neutrophil elastase (Homo sapiens); assay: Binding affinity to human leukocyte elastase at 2.5 uM after 20 mins by Coomassie brilliant blue G-250 staining based assay; procedure, shortened: as §3
[16] = target: T1, Neutrophil elastase (Homo sapiens); assay: Binding affinity to human leukocyte elastase at 2.5 uM incubated for 20 mins followed by HEK cell lysate addition by in gel fluorescence detection based SDS-PAGE analysis
Procedure, shortened: (§4)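 HLE (600 ng) was incubated with 2.5 μM probe for 20 min. HEK cell lysate (9 μg) was added either before or after that incubation. Lysate alone and HLE alone were run as reference lanes. Samples went on SDS-PAGE, read by in-gel fluorescence and then by Coomassie staining.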

[17] = target: T1, Neutrophil elastase (Homo sapiens); assay: Binding affinity to human leukocyte elastase at 2.5 uM incubated for 20 mins post HEK cell lysate addition by in gel fluorescence detection based SDS-PAGE analysis; procedure, shortened: as §4
[18] = target: T1, Neutrophil elastase (Homo sapiens); assay: Binding affinity to human leukocyte elastase at 2.5 uM incubated for 20 mins followed by HEK cell lysate addition by Coomassie brilliant blue G-250 staining based assay; procedure, shortened: as §4
[19] = target: T1, Neutrophil elastase (Homo sapiens); assay: Binding affinity to human leukocyte elastase at 2.5 uM incubated for 20 mins post HEK cell lysate addition by Coomassie brilliant blue G-250 staining based assay; procedure, shortened: as §4
[20] = target: T1, Neutrophil elastase (Homo sapiens); assay: Inhibition of human leukocyte elastase at 2.5 uM preincubated with sivelestat for 5 mins followed by compound addition measured after 20 mins in presence of sivelestat by in gel fluorescence detection based SDS-PAGE analysis
Procedure, shortened: (§5)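 It was then incubated with 2.5 μM probe. Samples were resolved by SDS-PAGE, read by in-gel fluorescence and then by Coomassie staining.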

[21] = target: T1, Neutrophil elastase (Homo sapiens); assay: Inhibition of human leukocyte elastase at 2.5 uM preincubated with sivelestat for 5 mins followed by compound addition measured after 20 mins in presence of sivelestat by Coomassie brilliant blue G-250 staining based assay; procedure, shortened: as §5
[22] = target: T1, Neutrophil elastase (Homo sapiens); assay: Irreversible inhibition of human leukocyte elastase at 20 nM using MeO-Suc-Ala-Ala-Pro-Val-pNA as substrate incubated for 30 mins followed by substrate addition

Sequence of Procathepsin L (Homo sapiens) (P07711 114-333 limits assumed): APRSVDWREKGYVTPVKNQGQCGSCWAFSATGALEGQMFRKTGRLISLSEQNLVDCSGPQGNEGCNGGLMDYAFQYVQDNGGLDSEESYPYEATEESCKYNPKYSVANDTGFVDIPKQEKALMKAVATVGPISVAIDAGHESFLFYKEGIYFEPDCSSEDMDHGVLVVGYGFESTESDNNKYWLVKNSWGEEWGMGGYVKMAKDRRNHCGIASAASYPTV
Sequence of Coagulation factor X (Bos taurus) (P00743 41-180 limits assumed): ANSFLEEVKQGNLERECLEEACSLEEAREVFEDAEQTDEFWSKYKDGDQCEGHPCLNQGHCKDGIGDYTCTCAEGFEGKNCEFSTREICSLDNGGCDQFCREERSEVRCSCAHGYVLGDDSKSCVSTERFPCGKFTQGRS
Sequence of Coagulation factor X (Bos taurus) (P00743 234-492 limits assumed): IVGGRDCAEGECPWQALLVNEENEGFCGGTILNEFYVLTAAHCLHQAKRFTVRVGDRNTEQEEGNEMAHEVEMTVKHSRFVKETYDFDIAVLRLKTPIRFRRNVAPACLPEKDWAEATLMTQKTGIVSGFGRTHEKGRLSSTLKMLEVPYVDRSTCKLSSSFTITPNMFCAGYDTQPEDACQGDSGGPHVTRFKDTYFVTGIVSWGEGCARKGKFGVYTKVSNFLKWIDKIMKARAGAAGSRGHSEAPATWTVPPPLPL

With CSc1ccc(OP(=O)(Oc2ccc(SC)cc2)[C@H](NC(=O)[C@@H]2CCCN2C(=O)[C@@H](NC(=O)OC(C)(C)C)C(C)C)C(C)C)cc1 as the molecule, how does the inhibition [1] read?
The inhibition was “Tde”.

And the Ratio [2]?
The Ratio was 1000 M⁻¹ s⁻¹.

What about the inhibition [3] of the same molecule?
Its inhibition is greater than 90%.

What about the inhibition [4] of the same molecule?
The inhibition was greater than 90%.

And the inhibition [5]?
Its inhibition is greater than 90%.

What about the inhibition [6] of the same molecule?
The inhibition was greater than 90%.

And the inhibition [7]?
Its inhibition is greater than 90%.

And the inhibition [8]?
The inhibition was greater than 90%.

What about the inhibition [9] of the same molecule?
The inhibition was greater than 90%.

For CSc1ccc(OP(=O)(Oc2ccc(SC)cc2)[C@@H](NC(=O)[C@@H]2CCCN2C(=O)[C@@H](NC(=O)Cn2cc(-c3ccc(C4=C5C(C)=CC(C)=[N+]5[B-](F)(F)n5c(C)cc(C)c54)cc3)nn2)C(C)C)C(C)C)cc1, which Ratio [2] is on record?
Its Ratio is 88400 M⁻¹ s⁻¹.

And the Ratio [10]?
The Ratio was 1440 M⁻¹ s⁻¹.

What about the Ratio [11] of the same molecule?
Its Ratio is 565 M⁻¹ s⁻¹.

And the inhibition [3]?
The inhibition was greater than 90%.

And the inhibition [4]?
Its inhibition is greater than 90%.

What about the inhibition [5] of the same molecule?
Its inhibition is greater than 90%.

And the inhibition [6]?
The inhibition was greater than 90%.

What about the inhibition [7] of the same molecule?
The inhibition was greater than 90%.

What about the inhibition [12] of the same molecule?
The inhibition was “Active”.

What about the Activity [13] of the same molecule?
Its Activity is “Active”.

And the Activity [14]?
The Activity was “Active”.

What about the Activity [15] of the same molecule?
Its Activity is “Active”.

And the Activity [16]?
Its Activity is “Active”.

And the Activity [17]?
The Activity was “Active”.

And the Activity [18]?
Its Activity is “Active”.

And the Activity [19]?
Its Activity is “Active”.

And the inhibition [20]?
Its inhibition is “inactive”.

And the inhibition [21]?
The inhibition was “inactive”.

CSc1ccc(OP(=O)(Oc2ccc(SC)cc2)[C@@H](NC(=O)[C@@H]2CCCN2C(=O)[C@@H](NC(=O)OC(C)(C)C)C(C)C)C(C)C)cc1 was tested. Which inhibition [1] did it give?
Its inhibition is “Tde”.

What about the Ratio [2] of the same molecule?
The Ratio was 399000 M⁻¹ s⁻¹.

And the Ratio [10]?
Its Ratio is 7990 M⁻¹ s⁻¹.

What about the inhibition [3] of the same molecule?
The inhibition was greater than 90%.

What about the inhibition [4] of the same molecule?
The inhibition was greater than 90%.

What about the inhibition [5] of the same molecule?
The inhibition was greater than 90%.

And the inhibition [6]?
The inhibition was greater than 90%.

And the inhibition [7]?
The inhibition was greater than 90%.

What about the inhibition [9] of the same molecule?
The inhibition was greater than 90%.

And the inhibition [22]?
The inhibition was “Active”.

With CC(C)(C)C(=O)Oc1ccc(S(=O)(=O)Nc2ccccc2C(=O)NCC(=O)O)cc1 as the molecule, how does the inhibition [2] read?
The inhibition was “Dose-dependent effect”.
